# Activity calls are given as the source filed them. The rule behind the calls is not given here.
# Legend:
# [1] = biological target: C-C chemokine receptor type 8 (Homo sapiens, UniProt P51685); assay: (§1) Antagonist activity at human CCR8 expressed in CHOK1 cells assessed as inhibition in CCL1-induced beta-arrestin 2 recruitment at 20 uM incubated for 30 mins followed by CCL1 addition and measured after 90 or 180 mins by pathhunter beta-arrestin assay relative to control; assay type: cell-based
# Chain of C-C chemokine receptor type 8 (P51685 whole entry): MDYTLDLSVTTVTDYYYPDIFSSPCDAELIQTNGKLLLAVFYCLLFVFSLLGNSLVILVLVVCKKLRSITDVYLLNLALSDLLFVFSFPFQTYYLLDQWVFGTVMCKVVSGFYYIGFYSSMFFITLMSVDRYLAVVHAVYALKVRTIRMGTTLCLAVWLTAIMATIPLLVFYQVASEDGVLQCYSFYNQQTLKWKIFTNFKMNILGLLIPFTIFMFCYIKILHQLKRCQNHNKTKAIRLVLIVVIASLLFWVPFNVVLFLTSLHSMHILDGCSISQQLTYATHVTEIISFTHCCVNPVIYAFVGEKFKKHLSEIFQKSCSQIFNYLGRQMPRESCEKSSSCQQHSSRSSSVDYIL
# Procedure, shortened: (§2)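 PathHunter beta-arrestin recruitment, antagonist mode, run at DiscoverX. Cells seeded and held at 37 °C, then preincubated with test sample for 30 min at 37 °C or room temperature (1% vehicle). Agonist then added at EC80 for 90 or 180 min. IC50 comes from concentration–response runs in the same format.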
# [2] = biological target: T1, Muscarinic acetylcholine receptor M4 (Homo sapiens) (UniProt P08173); assay: as §1, with “Gs/Gi/o-coupled CHRM4” for “CCR8”, “acetylcholine-induced” for “CCL1-induced”, “acetylcholine” for “CCL1”; assay type: cell-based; procedure, shortened: as §2
# T1 sequence (whole entry): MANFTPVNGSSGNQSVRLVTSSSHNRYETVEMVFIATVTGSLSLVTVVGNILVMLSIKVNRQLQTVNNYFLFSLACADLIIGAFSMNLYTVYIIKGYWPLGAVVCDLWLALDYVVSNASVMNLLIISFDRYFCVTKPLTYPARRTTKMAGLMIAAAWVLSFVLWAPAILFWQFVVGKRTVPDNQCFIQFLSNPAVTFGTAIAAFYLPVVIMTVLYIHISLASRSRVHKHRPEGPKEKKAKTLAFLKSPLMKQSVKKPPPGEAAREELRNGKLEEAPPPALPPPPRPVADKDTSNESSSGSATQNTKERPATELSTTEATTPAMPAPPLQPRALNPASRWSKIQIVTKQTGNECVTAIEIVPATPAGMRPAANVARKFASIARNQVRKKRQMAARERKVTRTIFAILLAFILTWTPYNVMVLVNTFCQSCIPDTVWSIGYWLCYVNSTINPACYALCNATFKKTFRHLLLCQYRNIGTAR
# Cannabinoid receptor 1 [3] = biological target: T2, Cannabinoid receptor 1 (Homo sapiens, UniProt P21554); assay: Antagonist activity at human Gi/o-coupled CNR1 expressed in CHOK1 cells assessed as inhibition in CP55940-induced beta-arrestin 2 recruitment at 20 uM incubated for 30 mins followed by CP55940 addition and measured after 90 or 180 mins by pathhunter beta-arrestin assay relative to control; assay type: cell-based; procedure, shortened: as §2
# T2 sequence (P21554 whole entry): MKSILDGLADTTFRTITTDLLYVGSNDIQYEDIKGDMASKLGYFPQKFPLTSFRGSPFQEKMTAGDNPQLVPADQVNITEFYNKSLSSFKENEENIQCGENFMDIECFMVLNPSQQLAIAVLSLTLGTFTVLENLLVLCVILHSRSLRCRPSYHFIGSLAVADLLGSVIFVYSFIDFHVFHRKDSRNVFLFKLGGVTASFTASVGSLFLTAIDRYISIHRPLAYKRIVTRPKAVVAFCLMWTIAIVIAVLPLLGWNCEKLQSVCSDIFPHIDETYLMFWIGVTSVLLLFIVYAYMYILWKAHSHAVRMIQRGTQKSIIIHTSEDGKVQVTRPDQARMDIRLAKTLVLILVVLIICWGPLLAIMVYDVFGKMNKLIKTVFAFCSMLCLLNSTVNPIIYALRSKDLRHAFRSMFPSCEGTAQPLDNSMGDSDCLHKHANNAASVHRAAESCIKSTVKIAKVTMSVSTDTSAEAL
# Cannabinoid receptor 2 [4] = biological target: T3, Cannabinoid receptor 2 (Homo sapiens, UniProt P34972); assay: Antagonist activity at human Gi/o-coupled CNR2 expressed in CHOK1 cells assessed as inhibition in CP55940-induced beta-arrestin 2 recruitment at 20 uM incubated for 30 mins followed by CP55940 addition and measured after 90 or 180 mins by pathhunter beta-arrestin assay relative to control; assay type: cell-based; procedure, shortened: as §2
# T3 sequence (P34972 whole entry): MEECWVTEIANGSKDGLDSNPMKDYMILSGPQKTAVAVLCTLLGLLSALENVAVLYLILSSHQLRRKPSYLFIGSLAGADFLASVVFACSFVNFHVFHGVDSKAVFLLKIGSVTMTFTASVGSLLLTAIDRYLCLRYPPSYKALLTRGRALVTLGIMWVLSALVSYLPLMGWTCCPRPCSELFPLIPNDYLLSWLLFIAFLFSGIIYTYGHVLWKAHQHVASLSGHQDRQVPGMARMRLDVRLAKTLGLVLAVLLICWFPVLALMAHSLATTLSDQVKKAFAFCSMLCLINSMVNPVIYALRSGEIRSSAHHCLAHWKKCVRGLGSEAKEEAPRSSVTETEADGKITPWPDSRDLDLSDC
# [5] = biological target: C-X-C chemokine receptor type 4 (Homo sapiens) (UniProt P61073); assay: Antagonist activity at human Gi/o-coupled CXCR4 expressed in mouse C2C12 cells assessed as inhibition in CXCL12-induced beta-arrestin 2 recruitment at 20 uM incubated for 30 mins followed by CXCL12 addition and measured after 90 or 180 mins by pathhunter beta-arrestin assay relative to control; assay type: cell-based; procedure, shortened: as §2
# Chain of C-X-C chemokine receptor type 4 (Homo sapiens) (P61073 whole entry): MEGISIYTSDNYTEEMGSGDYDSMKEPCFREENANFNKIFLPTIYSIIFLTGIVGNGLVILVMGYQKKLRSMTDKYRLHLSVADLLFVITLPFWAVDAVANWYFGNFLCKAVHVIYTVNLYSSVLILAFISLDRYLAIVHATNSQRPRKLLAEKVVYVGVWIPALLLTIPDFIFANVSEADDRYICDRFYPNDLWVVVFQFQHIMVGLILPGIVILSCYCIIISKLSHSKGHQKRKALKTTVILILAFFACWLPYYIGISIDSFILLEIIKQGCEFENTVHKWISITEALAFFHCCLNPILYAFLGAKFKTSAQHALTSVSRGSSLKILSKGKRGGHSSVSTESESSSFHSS
# [6] = biological target: D(2) dopamine receptor (Homo sapiens) (UniProt P14416); assay: Antagonist activity at human Gi/o-coupled DRD2L expressed in CHOK1 cells assessed as inhibition in dopamine-induced beta-arrestin 2 recruitment at 20 uM incubated for 30 mins followed by dopamine addition and measured after 90 or 180 mins by pathhunter beta-arrestin assay relative to control; assay type: cell-based; procedure, shortened: as §2
# Chain of D(2) dopamine receptor (Homo sapiens) (P14416 whole entry): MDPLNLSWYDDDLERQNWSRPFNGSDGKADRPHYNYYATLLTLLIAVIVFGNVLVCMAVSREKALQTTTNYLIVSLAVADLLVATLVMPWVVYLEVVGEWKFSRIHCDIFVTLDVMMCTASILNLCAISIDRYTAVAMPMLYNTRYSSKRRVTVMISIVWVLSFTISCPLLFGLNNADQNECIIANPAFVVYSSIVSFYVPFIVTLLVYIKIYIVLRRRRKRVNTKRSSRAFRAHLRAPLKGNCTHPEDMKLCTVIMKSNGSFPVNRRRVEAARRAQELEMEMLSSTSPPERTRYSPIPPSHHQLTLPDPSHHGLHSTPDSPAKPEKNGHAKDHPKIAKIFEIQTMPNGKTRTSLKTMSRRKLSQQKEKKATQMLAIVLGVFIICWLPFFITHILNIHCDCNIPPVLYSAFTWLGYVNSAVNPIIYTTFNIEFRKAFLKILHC
# [7] = biological target: T4, Glucose-dependent insulinotropic receptor (Homo sapiens) (UniProt Q8TDV5); assay: Antagonist activity at human GPR119 assessed as inhibition in oleoylethanolamide-induced beta-arrestin 2 recruitment at 20 uM incubated for 30 mins followed by oleoylethanolamide addition and measured after 90 or 180 mins by pathhunter beta-arrestin assay relative to control; procedure, shortened: as §2
# T4 sequence (whole entry): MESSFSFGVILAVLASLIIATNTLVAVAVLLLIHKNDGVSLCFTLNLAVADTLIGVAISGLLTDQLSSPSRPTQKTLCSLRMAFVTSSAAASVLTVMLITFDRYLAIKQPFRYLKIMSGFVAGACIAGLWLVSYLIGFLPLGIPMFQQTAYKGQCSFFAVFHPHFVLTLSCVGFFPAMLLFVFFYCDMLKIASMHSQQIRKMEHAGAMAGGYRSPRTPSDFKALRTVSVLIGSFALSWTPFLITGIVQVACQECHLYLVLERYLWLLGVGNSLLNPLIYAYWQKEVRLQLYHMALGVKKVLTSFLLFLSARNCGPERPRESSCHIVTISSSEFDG
# [8] = biological target: T5, Orexin receptor type 2 (Homo sapiens) (UniProt O43614); assay: (§3) Antagonist activity at human Gq-coupled HCRTR2 expressed in CHOK1 cells assessed as inhibition in Orexin A-induced beta-arrestin 2 recruitment at 20 uM incubated for 30 mins followed by Orexin A addition and measured after 90 or 180 mins by pathhunter beta-arrestin assay relative to control; assay type: cell-based; procedure, shortened: as §2
# T5 sequence (whole entry): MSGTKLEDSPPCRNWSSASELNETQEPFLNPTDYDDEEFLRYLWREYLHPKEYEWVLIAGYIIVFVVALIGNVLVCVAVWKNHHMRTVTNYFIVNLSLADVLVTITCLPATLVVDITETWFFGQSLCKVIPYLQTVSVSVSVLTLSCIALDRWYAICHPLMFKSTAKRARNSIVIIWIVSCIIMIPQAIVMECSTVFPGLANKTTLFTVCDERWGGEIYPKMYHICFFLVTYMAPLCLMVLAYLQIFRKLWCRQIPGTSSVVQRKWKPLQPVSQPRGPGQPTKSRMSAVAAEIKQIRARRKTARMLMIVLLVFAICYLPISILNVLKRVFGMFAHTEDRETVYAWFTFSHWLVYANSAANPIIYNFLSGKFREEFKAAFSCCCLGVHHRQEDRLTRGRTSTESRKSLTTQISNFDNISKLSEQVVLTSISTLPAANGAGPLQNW
# [9] = biological target: T6, Prolactin-releasing peptide receptor (Homo sapiens) (UniProt P49683); assay: as §3, with “PRLHR” for “HCRTR2”, “prolactin releasing peptide (1 to 31)-induced” for “Orexin A-induced”, “prolactin releasing peptide (1 to 31)” for “Orexin A”; assay type: cell-based; procedure, shortened: as §2
# T6 sequence (whole entry): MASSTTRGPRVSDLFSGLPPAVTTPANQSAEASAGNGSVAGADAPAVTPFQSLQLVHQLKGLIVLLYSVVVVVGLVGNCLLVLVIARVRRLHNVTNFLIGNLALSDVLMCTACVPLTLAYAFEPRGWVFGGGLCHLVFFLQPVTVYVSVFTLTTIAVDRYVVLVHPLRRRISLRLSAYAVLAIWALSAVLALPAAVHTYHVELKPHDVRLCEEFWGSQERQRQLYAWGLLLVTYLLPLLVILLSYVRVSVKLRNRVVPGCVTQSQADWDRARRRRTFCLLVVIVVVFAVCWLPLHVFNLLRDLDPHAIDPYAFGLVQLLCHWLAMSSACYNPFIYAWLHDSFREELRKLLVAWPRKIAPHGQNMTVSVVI
# Prostacyclin receptor [10] = biological target: T7, Prostacyclin receptor (Homo sapiens, UniProt P43119); assay: Antagonist activity at human Gs-coupled PTGIR assessed as inhibition in beraprost-induced beta-arrestin 2 recruitment at 20 uM incubated for 30 mins followed by beraprost- addition and measured after 90 or 180 mins by pathhunter beta-arrestin assay relative to control; procedure, shortened: as §2
# T7 sequence (P43119 whole entry): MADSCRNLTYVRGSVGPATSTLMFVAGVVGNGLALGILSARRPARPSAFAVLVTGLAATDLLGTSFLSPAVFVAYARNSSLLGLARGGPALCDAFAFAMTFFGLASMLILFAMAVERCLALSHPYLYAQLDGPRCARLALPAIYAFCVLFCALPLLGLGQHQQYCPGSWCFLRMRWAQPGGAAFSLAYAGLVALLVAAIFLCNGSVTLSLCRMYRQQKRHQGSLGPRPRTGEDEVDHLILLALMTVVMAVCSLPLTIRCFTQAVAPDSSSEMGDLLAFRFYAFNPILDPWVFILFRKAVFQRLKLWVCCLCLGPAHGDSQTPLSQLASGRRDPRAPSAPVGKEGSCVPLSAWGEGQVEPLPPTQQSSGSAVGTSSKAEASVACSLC
# [11] = biological target: Histamine H1 receptor (Homo sapiens) (UniProt P35367); details: at 20 µM
# Chain of Histamine H1 receptor (Homo sapiens) (P35367 whole entry): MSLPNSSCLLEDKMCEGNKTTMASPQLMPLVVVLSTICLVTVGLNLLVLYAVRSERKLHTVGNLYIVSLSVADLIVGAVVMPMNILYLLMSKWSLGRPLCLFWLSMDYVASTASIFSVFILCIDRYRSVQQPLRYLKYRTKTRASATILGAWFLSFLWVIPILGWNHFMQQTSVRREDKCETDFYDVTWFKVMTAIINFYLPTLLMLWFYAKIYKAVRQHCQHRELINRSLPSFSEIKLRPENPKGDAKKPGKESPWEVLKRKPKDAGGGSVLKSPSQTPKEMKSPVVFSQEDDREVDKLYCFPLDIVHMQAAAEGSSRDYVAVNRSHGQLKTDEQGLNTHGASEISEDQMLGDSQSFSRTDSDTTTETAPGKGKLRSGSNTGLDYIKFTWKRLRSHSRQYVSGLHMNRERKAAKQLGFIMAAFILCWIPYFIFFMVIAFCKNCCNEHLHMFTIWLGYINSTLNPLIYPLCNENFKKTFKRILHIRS
# Mus musculus [12] = assay: Suppression of drug-induced cocaine-seeking behavior in C57BL/6J mouse assessed as reduction in morphine-conditioned place preference at 60 nmol, icv administered 20 mins prior to behavioral morphine addition measured twice weekly for 7 weeks; assay type: functional, organism-based; details: in the assay text read “morphine-seeking” for “cocaine-seeking”
# Procedure, shortened: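 Male C57BL/6J mice, 7–11 weeks, 20–33 g. Three-compartment counterbalanced place conditioning. Test agent given i.c.v. in 10% Solutol HS 15/90% saline, 20 min before morphine (10 mg/kg i.p., in 0.9% saline). Mice then confined 40 min in the paired outer chamber. Saline i.p. conditioning in the opposite chamber followed 4 h later. Preference was scored in a 30 min automated test. n = 16–30/group; two-way ANOVA with Tukey post hoc.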
# Mus musculus [13] = assay: Suppression of drug-induced morphine-seeking behavior in C57BL/6J mouse assessed as reduction in stress-induced reinstatement of morphine-CPP at 60 nmol, icv administered 15 mins prior to testing by forced swim test
# Cannabinoid receptor 1 [14] = biological target: T2, Cannabinoid receptor 1; assay: (§4) Antagonist activity at human Gi/o-coupled CNR1 expressed in CHOK1 cells assessed as inhibition in CP55940-induced beta-arrestin 2 recruitment incubated for 30 mins followed by CP55940 addition and measured after 90 or 180 mins by pathhunter beta-arrestin assay; assay type: cell-based
# Procedure, shortened: as §2, with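 “min. […]” for “min.”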
# Cannabinoid receptor 2 [15] = biological target: T3, Cannabinoid receptor 2; assay: Antagonist activity at human Gi/o-coupled CNR2 expressed in CHOK1 cells assessed as inhibition in CP55940-induced beta-arrestin 2 recruitment incubated for 30 mins followed by CP55940 addition and measured after 90 or 180 mins by pathhunter beta-arrestin assay; assay type: cell-based
# Procedure, shortened: as §2, with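 “min. […]” for “min.”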
# [16] = biological target: T8, Glucose-dependent insulinotropic receptor (Homo sapiens, UniProt Q8TDV5); assay: Antagonist activity at human GPR119 expressed in human HEK293 cells assessed as inhibition in agonist-induced beta-arrestin 2 recruitment incubated for 30 mins followed by agonist addition and measured after 90 or 180 mins by pathhunter beta-arrestin assay; assay type: cell-based
# T8 sequence (Q8TDV5 whole entry): T4 sequence (whole entry)
# Procedure, shortened: as §2, with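 “min. […]” for “min.”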
# Neuropeptide S receptor = biological target: T9, Neuropeptide S receptor (Homo sapiens, UniProt Q6W5P4); assay: (§5) Antagonist activity at human Gq-coupled NPSR1b expressed in human U2OS cells assessed as inhibition in neuropeptide S-induced beta-arrestin 2 recruitment incubated for 30 mins followed by neuropeptide S addition and measured after 90 or 180 mins by pathhunter beta-arrestin assay; assay type: cell-based
# T9 sequence (Q6W5P4 whole entry): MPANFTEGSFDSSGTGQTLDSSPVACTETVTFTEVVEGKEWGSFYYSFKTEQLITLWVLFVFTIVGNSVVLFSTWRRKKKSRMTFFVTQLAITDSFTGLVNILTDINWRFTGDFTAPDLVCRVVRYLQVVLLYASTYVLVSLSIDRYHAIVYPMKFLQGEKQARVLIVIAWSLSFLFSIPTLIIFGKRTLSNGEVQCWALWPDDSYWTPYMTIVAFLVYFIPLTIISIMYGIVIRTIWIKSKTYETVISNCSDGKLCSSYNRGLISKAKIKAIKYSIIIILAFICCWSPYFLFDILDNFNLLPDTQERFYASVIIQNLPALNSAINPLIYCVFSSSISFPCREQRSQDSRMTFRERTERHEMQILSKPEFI
# Procedure, shortened: as §2, with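 “min. […]” for “min.”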
# [17] = biological target: T10, Prolactin-releasing peptide receptor (Homo sapiens, UniProt P49683); assay: as §4, with “Gq-coupled PRLHR” for “Gi/o-coupled CNR1”, “prolactin releasing peptide (1 to 31)-induced” for “CP55940-induced”, “prolactin releasing peptide (1 to 31)” for “CP55940”; assay type: cell-based
# T10 sequence (P49683 whole entry): T6 sequence (whole entry)
# Procedure, shortened: as §2, with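 “min. […]” for “min.”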
# Prostacyclin receptor [18] = biological target: T7, Prostacyclin receptor; assay: Antagonist activity at human Gs-coupled PTGIR assessed as inhibition in beraprost-induced beta-arrestin 2 recruitment incubated for 30 mins followed by beraprost- addition and measured after 90 or 180 mins by pathhunter beta-arrestin assay
# Procedure, shortened: as §2, with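 “min. […]” for “min.”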
# [19] = biological target: T11, Neuropeptide S receptor (Homo sapiens) (UniProt Q6W5P4); assay: as §5, with “recruitment at 20 uM” for “recruitment”, “assay relative to control” for “assay”; assay type: cell-based; procedure, shortened: as §2
# T11 sequence (whole entry): T9 sequence (Q6W5P4 whole entry)
Compound,inhibition [1],inhibition [2],inhibition (Cannabinoid receptor 1 [3]),inhibition (Cannabinoid receptor 2 [4]),inhibition [5],inhibition [6],inhibition [7],inhibition [8],inhibition [9],inhibition (Prostacyclin receptor [10]),inhibition [11],IC50 (Cannabinoid receptor 1 [14]),IC50 (Cannabinoid receptor 2 [15]),IC50 [16],IC50 (Neuropeptide S receptor),IC50 [17],IC50 (Prostacyclin receptor [18]),inhibition [19],Activity (Mus musculus [12]),Activity (Mus musculus [13])
CC[C@]12CCCN(C(=O)c3cccc(Br)c3)CCc3c(n(c4ccccc34)C(=O)C1)[C@@H]2OC,,,,,,,,,,,,4.95 µM,25.7 µM,4.62 µM,3.9 µM,13.8 µM,12.5 µM,,,
CC[C@@]12C=C(C(=O)OC)n3c(c(c4ccccc43)CCN(/C=C/C(=O)OC)CCC1)[C@@H]2c1ccc(O)cc1,65%,67%,26%,39%,40%,11%,35%,10%,70%,84%,16%,,,,,,,24%,,
CC[C@]12CCCN3CC[C@]4(C(=O)c5ccccc5N4C(=O)C1)[C@@H]32,6%,22%,0%,13%,-10%,-5%,5%,16%,-7%,22%,-3%,,,,,,,-10%,,

# The next lines start with results.
inhibition [1],inhibition [2],inhibition (Cannabinoid receptor 1 [3]),inhibition (Cannabinoid receptor 2 [4]),inhibition [5],inhibition [6],inhibition [7],inhibition [8],inhibition [9],inhibition (Prostacyclin receptor [10]),inhibition [11],IC50 (Cannabinoid receptor 1 [14]),IC50 (Cannabinoid receptor 2 [15]),IC50 [16],IC50 (Neuropeptide S receptor),IC50 [17],IC50 (Prostacyclin receptor [18]),inhibition [19],Compound,Activity (Mus musculus [12]),Activity (Mus musculus [13])
28%,43%,1%,17%,4%,98%,2%,8%,18%,41%,21%,,,,,,,,CC[C@@]1(CC(=O)NC2CCCC2)CCCN2CCc3c([nH]c4ccccc34)[C@@H]21,,
8%,-8%,0%,11%,10%,-10%,3%,9%,3%,-3%,5%,,,,,,,,CC[C@]12CCCN3CCc4c(n(c5ccccc45)[C@@](O)(C(=O)OC)C1)[C@@H]32,inactive,inactive
5%,4%,35%,20%,21%,102%,8%,9%,1%,8%,,,,,,,,-3%,COC(=O)[C@@H]1[C@H]2C[C@H]3c4[nH]c5ccccc5c4CCN3C[C@@H]2CC[C@@H]1O,,
17%,24%,4%,2%,-9%,0%,-2%,-4%,26%,22%,8%,,,,,,,,CC[C@@]1(CC(=O)OC)CCCN2CC[C@]3(O)C(=Nc4ccccc43)[C@@H]21,,

# Source: ChEMBL document CHEMBL4342456, “Preventing Morphine-Seeking Behavior through the Re-Engineering of Vincamine's Biological Activity” (J Med Chem, 2020)
